The source of these data is ChEMBL document CHEMBL4052589, “Discovery of Imidazo[1,2-a]pyridine Ethers and Squaramides as Selective and Potent Inhibitors of Mycobacterial Adenosine Triphosphate (ATP) Synthesis” (J Med Chem, 2017).

Each structure is given as a SMILES string.

Assay type in all cases: functional
For assay [1], the system named is Mycobacterium tuberculosis. Put plainly: Antimycobacterial activity against Mycobacterium tuberculosis H37Rv harboring ATP synthase subunit-c D28N mutant supplemented with 4 fold MIC of 3-(4-Morpholinophenyl)-4-((pyridin-2-ylmethyl)amino)cyclobut-3-ene-1,2-dione. An outline of the steps:
(§1)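 Spontaneous resistant mutants were selected by plating M. tuberculosis on 7H10 agar containing the squaramide at 4- or 8-fold its MIC. MIC was then determined for the mutants, with MIC taken as the concentration giving 80% growth inhibition.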

The subject of assay [2] is Mycobacterium tuberculosis. The assay is described as follows: Antimycobacterial activity against Mycobacterium tuberculosis H37Rv harboring ATP synthase subunit-c D28N mutant supplemented with 8 fold MIC of 3-(4-Morpholinophenyl)-4-((pyridin-2-ylmethyl)amino)cyclobut-3-ene-1,2-dione. An outline of the steps: as §1
The subject of assay [3] is Mycobacterium tuberculosis. Put plainly: Selectivity ratio of MIC for Mycobacterium tuberculosis H37Rv harboring ATP synthase subunit-a K179N mutant supplemented with 4 fold MIC of 3-(4-Morpholinophenyl)-4-((pyridin-2-ylmethyl)amino)cyclobut-3-ene-1,2-dione to MIC for Mycobacterium tuberculosis H37Rv.
Assay [4] has as its system Mycobacterium tuberculosis. The assay is described as follows: Antimycobacterial activity against Mycobacterium tuberculosis H37Rv harboring ATP synthase subunit-a K179N mutant supplemented with 4 fold MIC of 3-(4-Morpholinophenyl)-4-((pyridin-2-ylmethyl)amino)cyclobut-3-ene-1,2-dione. An outline of the steps: as §1
The subject of assay [5] is Mycobacterium tuberculosis. Put plainly: Selectivity ratio of MIC for Mycobacterium tuberculosis H37Rv harboring ATP synthase subunit-c D28N mutant supplemented with 4 fold MIC of 3-(4-Morpholinophenyl)-4-((pyridin-2-ylmethyl)amino)cyclobut-3-ene-1,2-dione to MIC for Mycobacterium tuberculosis H37Rv.
For assay [6], the system named is Mycobacterium tuberculosis. Put plainly: Antimycobacterial activity against Mycobacterium tuberculosis H37Rv harboring ATP synthase subunit a K179N mutant supplemented with 8 fold MIC of 3-(4-Morpholinophenyl)-4-((pyridin-2-ylmethyl)amino)cyclobut-3-ene-1,2-dione. An outline of the steps: as §1
The test system of assay [7] is Mycobacterium tuberculosis. The assay is described as follows: Selectivity ratio of MIC for Mycobacterium tuberculosis H37Rv harboring ATP synthase subunit-c D28N mutant supplemented with 8 fold MIC of 3-(4-Morpholinophenyl)-4-((pyridin-2-ylmethyl)amino)cyclobut-3-ene-1,2-dione to MIC for Mycobacterium tuberculosis H37Rv.
Assay [8] concerns Mycobacterium tuberculosis. Put plainly: Selectivity ratio of MIC for Mycobacterium tuberculosis H37Rv harboring ATP synthase subunit a K179N mutant supplemented with 8 fold MIC of 3-(4-Morpholinophenyl)-4-((pyridin-2-ylmethyl)amino)cyclobut-3-ene-1,2-dione to MIC for Mycobacterium tuberculosis H37Rv.

Regarding `O=c1c(NCc2cnccn2)c(-c2ccc(N3CCOCC3)cc2)c1=O`, the “MIC=>80” value in assay [1], in assay [2], in assay [4] and in assay [6] was greater than 100 µM throughout. In addition, the Selectivity ratio in assay [3], in assay [5], in assay [7] and in assay [8] was greater than 8 each time.

For `O=c1c(NCc2ccccn2)c(-c2ccc(C(F)(F)F)cc2)c1=O`, the “MIC=>80” value was greater than 100 µM in assay [1], 100 µM in assay [2], greater than 100 µM in assay [4] and “>=100 uM” in assay [6]. The Selectivity ratio in assay [3], in assay [5], in assay [7] and in assay [8] was greater than 8 throughout.

Consider `O=c1c(NCc2ccccn2)c(-c2ccc(N3CCOCC3)cc2)c1=O`, for which the “MIC=>80” value in assay [1] was greater than 100 µM; in assay [2], 100 µM; in assay [4], greater than 100 µM; in assay [6], greater than 100 µM. In addition, the Selectivity ratio in assay [3], in assay [5], in assay [7] and in assay [8] was greater than 8 each time.

For `NNC(=O)c1ccncc1` [ISONIAZID], the “MIC=>80” value in assay [1] was 0.02 µM; in assay [2], 0.03 µM; in assay [4] it was 0.03 µM; in assay [6] it was 0.02 to 0.03 µM. Moreover, the Selectivity ratio result in assay [3], in assay [5], in assay [7] and in assay [8] was “<=4” throughout.

As to `CO[C@H]1/C=C/O[C@@]2(C)Oc3c(C)c(O)c4c(O)c(c(/C=N/N5CCN(C)CC5)c(O)c4c3C2=O)NC(=O)/C(C)=C\C=C\[C@H](C)[C@H](O)[C@@H](C)[C@@H](O)[C@@H](C)[C@H](OC(C)=O)[C@@H]1C` [RIFAMPIN], the “MIC=>80” value is 0.008 µM in assay [1], 0.016 µM in assay [2], 0.008 µM in assay [4] and 0.004 to 0.008 µM in assay [6]. The Selectivity ratio result in assay [3], in assay [5], in assay [7] and in assay [8] was “<=4” throughout.
